Source: ChEMBL document CHEMBL3124823, “1,2,3-Triazole-containing derivatives of rupestonic acid: click-chemical synthesis and antiviral activities against influenza viruses” (Eur J Med Chem, 2014)
In brackets after ≈: the same amount, converted by molar mass.

Test system: Influenza A virus
Assay: Antiviral activity against oseltamivir-resistant Influenza A virus (A/Tianjinjinnan/15/2009/H1N1) infected in MDCK cells assessed as inhibition of virus-induced cytopathicity after 40 hrs
Assay type: functional, organism-based
Settings: A/Tianjin-Jinnan/15/2009(H1N1)
Summary of the method: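 CPE reduction in MDCK cells: cells grown 24 h at 37 °C, 5% CO2, then infected and held 2 h at 37 °C before the inoculum was removed. Threefold serial drug dilutions (8 levels from 20 mg/mL DMSO stocks) were added and incubated 40 h at 37 °C. CPE inhibition was scored against cell and virus controls to give IC50. Ribavirin and oseltamivir were the controls.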

Row | Compound | IC50
1 | NC(=O)c1ncn([C@@H]2O[C@H](CO)[C@@H](O)[C@H]2O)n1 [RIBAVIRIN] | 6.5 µg/mL (≈ 26.6 µM)
2 | C=C(C(=O)NCc1cn(Cc2cccc(OC)c2)nn1)[C@@H]1CC[C@H](C)[C@@H]2CC(=O)C(C)=C2C1 | > 22.2 µg/mL
3 | C=C(C(=O)OCc1cn(Cc2cccc(Cl)c2)nn1)[C@@H]1CC[C@H](C)[C@@H]2CC(=O)C(C)=C2C1 | > 66.7 µg/mL
4 | C=C(C(=O)OCc1cn(C2C=CCCC2)nn1)[C@@H]1CC[C@H](C)[C@@H]2CC(=O)C(C)=C2C1 (some centres not stated) | > 7.41 µg/mL
5 | C=C(C(=O)OCc1cn(Cc2ccc(F)cc2)nn1)[C@@H]1CC[C@H](C)[C@@H]2CC(=O)C(C)=C2C1 | > 22.2 µg/mL
6 | C=C(C(=O)NCc1cn(Cc2ccccc2)nn1)[C@@H]1CC[C@H](C)[C@@H]2CC(=O)C(C)=C2C1 | > 22.2 µg/mL
7 | C=C(C(=O)NCc1cn(Cc2ccccc2F)nn1)[C@@H]1CC[C@H](C)[C@@H]2CC(=O)C(C)=C2C1 | > 66.7 µg/mL
8 | C=C(C(=O)OCc1cn(Cc2cccc(F)c2)nn1)[C@@H]1CC[C@H](C)[C@@H]2CC(=O)C(C)=C2C1 | > 22.2 µg/mL
9 | CCOC(=O)C1=C[C@@H](OC(CC)CC)[C@H](NC(C)=O)[C@@H](N)C1 [OSELTAMIVIR] | > 500 µg/mL
10 | C=C(C(=O)NCc1cn(Cc2ccc(Cl)c(Cl)c2)nn1)[C@@H]1CC[C@H](C)[C@@H]2CC(=O)C(C)=C2C1 | 22.2 µg/mL (≈ 45.6 µM)
11 | C=C(C(=O)OCc1cn(Cc2ccc(Cl)c(Cl)c2)nn1)[C@@H]1CC[C@H](C)[C@@H]2CC(=O)C(C)=C2C1 | > 7.41 µg/mL
12 | C=C(C(=O)NCc1cn(Cc2cccc(C)c2)nn1)[C@@H]1CC[C@H](C)[C@@H]2CC(=O)C(C)=C2C1 | > 22.2 µg/mL
13 | C=C(C(=O)OCc1cn(Cc2ccccc2C)nn1)[C@@H]1CC[C@H](C)[C@@H]2CC(=O)C(C)=C2C1 | > 22.2 µg/mL
14 | C=C(C(=O)NCc1cn(Cc2cccc(Cl)c2)nn1)[C@@H]1CC[C@H](C)[C@@H]2CC(=O)C(C)=C2C1 | > 7.41 µg/mL
15 | C=C(C(=O)OCc1cn(Cc2ccc(C)cc2)nn1)[C@@H]1CC[C@H](C)[C@@H]2CC(=O)C(C)=C2C1 | > 22.2 µg/mL
16 | C=C(C(=O)OCc1cn(C2CCCCC2)nn1)[C@@H]1CC[C@H](C)[C@@H]2CC(=O)C(C)=C2C1 | 59.2 µg/mL (≈ 144 µM)

Row | Compound | IC50
17 | C=C(C(=O)OCc1cn(Cc2ccccc2F)nn1)[C@@H]1CC[C@H](C)[C@@H]2CC(=O)C(C)=C2C1 | > 22.2 µg/mL
18 | C=C(C(=O)NCc1cn(Cc2ccc(F)cc2)nn1)[C@@H]1CC[C@H](C)[C@@H]2CC(=O)C(C)=C2C1 | > 66.7 µg/mL
19 | C=C(C(=O)NCc1cn(Cc2cccc(F)c2)nn1)[C@@H]1CC[C@H](C)[C@@H]2CC(=O)C(C)=C2C1 | > 22.2 µg/mL
20 | C=C(C(=O)OCc1cn(Cc2cccc(OC)c2)nn1)[C@@H]1CC[C@H](C)[C@@H]2CC(=O)C(C)=C2C1 | > 22.2 µg/mL
21 | C=C(C(=O)NCc1cn(Cc2ccc(Cl)cc2)nn1)[C@@H]1CC[C@H](C)[C@@H]2CC(=O)C(C)=C2C1 | > 2.47 µg/mL
22 | C=C(C(=O)OCc1cn(Cc2ccc(Cl)cc2)nn1)[C@@H]1CC[C@H](C)[C@@H]2CC(=O)C(C)=C2C1 | > 22.2 µg/mL
23 | C=C(C(=O)OCc1cn(Cc2cccc(C)c2)nn1)[C@@H]1CC[C@H](C)[C@@H]2CC(=O)C(C)=C2C1 | 19.7 µg/mL (≈ 45.5 µM)
24 | C=C(C(=O)NCc1cn(Cc2ccccc2C)nn1)[C@@H]1CC[C@H](C)[C@@H]2CC(=O)C(C)=C2C1 | > 22.2 µg/mL
25 | C=C(C(=O)NCc1cn(Cc2ccc(OC)cc2)nn1)[C@@H]1CC[C@H](C)[C@@H]2CC(=O)C(C)=C2C1 | > 22.2 µg/mL
26 | C=C(C(=O)NCc1cn(Cc2ccc(C)cc2)nn1)[C@@H]1CC[C@H](C)[C@@H]2CC(=O)C(C)=C2C1 | > 22.2 µg/mL
27 | C=C(C(=O)NCc1cn(C2C=CCCC2)nn1)[C@@H]1CC[C@H](C)[C@@H]2CC(=O)C(C)=C2C1 (some centres not stated) | 19.7 µg/mL (≈ 48.3 µM)
28 | C=C(C(=O)OCc1cn(Cc2ccccc2Cl)nn1)[C@@H]1CC[C@H](C)[C@@H]2CC(=O)C(C)=C2C1 | 59.2 µg/mL (≈ 130 µM)
29 | C=C(C(=O)NCc1cn(C2CCCCC2)nn1)[C@@H]1CC[C@H](C)[C@@H]2CC(=O)C(C)=C2C1 | 22.2 µg/mL (≈ 54.1 µM)
30 | C=C(C(=O)NCc1cn(Cc2ccccc2Cl)nn1)[C@@H]1CC[C@H](C)[C@@H]2CC(=O)C(C)=C2C1 | > 7.41 µg/mL
31 | C=C(C(=O)OCc1cn(Cc2ccccc2)nn1)[C@@H]1CC[C@H](C)[C@@H]2CC(=O)C(C)=C2C1 | > 7.41 µg/mL
32 | C=C(C(=O)OCc1cn(Cc2ccc(OC)cc2)nn1)[C@@H]1CC[C@H](C)[C@@H]2CC(=O)C(C)=C2C1 | 22.2 µg/mL (≈ 49.4 µM)
